Measurements reported in ChEMBL document CHEMBL3774372, “Design, physico-chemical properties and biological evaluation of some new N-[(phenoxy)alkyl]- and N-{2-[2-(phenoxy)ethoxy]ethyl}aminoalkanols as anticonvulsant agents” (Bioorg Med Chem, 2016).
Activity calls are given as the source filed them. The rule behind the calls is not given here.

Key:
[1] = test system: Mus musculus; test: Anticonvulsant activity in mouse assessed as protection against 6 Hz psychomotor seizure at 20 mg/kg, ip after 4 hrs; type: functional, organism-based
How it was run: (§1)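 Suspension in 0.5% methylcellulose given ip to mice; corneal stimulation with 0.2 ms monopolar rectangular pulses at 6 Hz for 3 s from a constant current device, mice restrained then released to observation cage. Protected if normal exploratory behaviour resumed within 10 s of stimulation. Scored as protected/tested, 4 mice per group.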

[2] = test system: Rattus norvegicus; test: Anticonvulsant activity in rat assessed as protection against maximal electric shock-induced seizures at 30 mg/kg, po measured after 2 hrs; type: functional, organism-based
How it was run: (§2)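 Rats dosed ip or orally as 0.5% methylcellulose suspension; maximal electroshock at listed time. Protection = abolition of hindlimb tonic extension; 4 rats per group, scored protected/tested.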

[3] = test system: Mus musculus; test: Anticonvulsant activity in mouse assessed as protection against 6 Hz psychomotor seizure at 20 mg/kg, ip after 1 hr; type: functional, organism-based; how it was run: as §1
[4] = test system: Mus musculus; test: Anticonvulsant activity in mouse assessed as protection against 6 Hz psychomotor seizure at 20 mg/kg, ip after 2 hrs; type: functional, organism-based; how it was run: as §1
[5] = test system: Rattus norvegicus; test: Anticonvulsant activity in rat assessed as protection against maximal electric shock-induced seizures at 30 mg/kg, ip measured after […]; type: functional, organism-based
[6] = biological target: Adenosine receptor A1 (Homo sapiens) (UniProt P30542); test: Displacement of [3H]DPCPX from human recombinant adenosine A1 receptor expressed in CHO cells at 10^-5 M; type: cell-based
How it was run: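 Radioligand binding screen run at a single test concentration of 10^-5 M. Each target used its stated receptor source (human recombinant CHO or HEK-293 cells, endogenous cell lines, or rat tissue membranes) with the listed radioligand.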

[7] = test system: Rattus norvegicus; test: Anticonvulsant activity in rat assessed as protection against maximal electric shock-induced seizures at 30 mg/kg, ip measured after 2 hrs; type: functional, organism-based; how it was run: as §2
[8] = Ratio of drug level in brain to plasma in CD1 mouse at 1 mg/kg, iv administered as single dose measured after 120 mins by LC/ESI-MS/MS analysis; type: ADME, organism-based; details: brain and plasma, read-out: BPR
[9] = test system: Mus musculus; test: Neurotoxicity in mouse at 30 mg/kg, ip after 4 hrs by rotarod test; type: toxicity, organism-based; details: in vivo
How it was run: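 Mice were dosed ip with compound suspended in 0.5% methylcellulose. Rotarod: a 1 in. knurled rod turning at 6 rpm. Neurotoxicity was scored as failure to stay on the rod for at least 1 min in each of three trials. Results are given as the number of animals affected out of the number tested.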

[10] = test system: Mus musculus; test: Anticonvulsant activity in ip dosed mouse assessed as protection against maximal electric shock-induced seizures measured after […]; type: functional
[11] = test system: Rattus norvegicus; test: Toxicity in pilocarpine-induced status epilepticus Sprague-Dawley rat assessed as death at 400 mg/kg, ip; type: organism-based; details: in vivo
How it was run: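 Pilocarpine 50 mg/kg ip given to male Sprague-Dawley rats (150–180 g). At the first stage 3–5 seizure (Racine scale), compound was given ip to groups of 8. Deaths and protection were recorded at 0.25–4 h; weight change was measured 24 h after the first stage 3 seizure.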

[12] = test system: Mus musculus; test: Analgesic activity in mouse assessed as reduction in AUC of formalin-induced licking time during inflammatory phase at 13 mg/kg, ip relative to control; type: functional
How it was run: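 Formalin injected into a mouse hindlimb; total licking time taken as pain intensity. Compound given ip at 13 mg/kg as a suspension in 0.5% methylcellulose; vehicle-only animals served as controls.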

[13] = test system: Rattus norvegicus; test: Toxicity in pilocarpine-induced status epilepticus Sprague-Dawley rat model assessed as average weight change at 100 mg/kg, ip measured 24 hrs post first stage 3 seizure; type: organism-based; details: in vivo
[14] = test system: Vibrio harveyi; test: Antimutagenic activity against Vibrio harveyi BB7 assessed as inhibition of NQNO-induced mutagenicity after 48 hrs; type: functional
How it was run: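 V. harveyi cultures grown exponentially to A600 0.1 at 30 °C, exposed to test compound for 15 min, then to NQNO, and grown on to A600 0.3–0.4. 5 × 10⁶ cells plated on BOSS agar with neomycin (100, final). Neomycin-resistant colonies counted after 48 h at 30 °C. Result given as % inhibition of NQNO mutagenicity; three independent repeats.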

[15] = Ratio of drug level in brain to plasma in CD1 mouse at 1 mg/kg, iv administered as single dose measured after 30 mins by LC/ESI-MS/MS analysis; type: ADME, organism-based; details: brain and plasma, read-out: BPR
[16] = test system: Mus musculus; test: AUMC (0 to infinity) in CD1 mouse plasma at 1 mg/kg, iv measured up to 240 mins by LC/ESI-MS/MS analysis; type: ADME, organism-based; details: in vivo, 4 h
How it was run: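 Male CD1 mice fasted overnight, single iv dose 1 mg/kg; sampled at 0, 5, 15, 30, 60, 120 and 240 min (one sample per mouse, four mice per time), under ketamine/xylazine. Heparinized plasma quantified by validated LC/ESI-MS/MS; non-compartmental moment method; AUMC extrapolated to infinity using terminal rate constant from log-linear regression.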

[17] = test system: Mus musculus; test: AUC (0 to infinity) in CD1 mouse plasma at 12.92 mg/kg, ig measured up to 240 mins by LC/ESI-MS/MS analysis; type: ADME, organism-based; set-up: dose 12.92 mg/kg, time infinity, route […]; details: in vivo, po, 4 h
[18] = test system: Mus musculus; test: AUMC (0 to infinity) in CD1 mouse plasma at 12.92 mg/kg, ip measured up to 240 mins by LC/ESI-MS/MS analysis; type: ADME, organism-based; details: in vivo, 4 h
[19] = MRT in CD1 mouse brain at 1 mg/kg, iv measured up to 240 mins by LC/ESI-MS/MS analysis; type: ADME, organism-based
[20] = MRT in CD1 mouse brain at 12.92 mg/kg, ig measured up to 240 mins by LC/ESI-MS/MS analysis; type: ADME, organism-based; details: po
[21] = Cmax in CD1 mouse brain at 12.92 mg/kg, ig measured up to 240 mins by LC/ESI-MS/MS analysis; type: ADME, organism-based; set-up: dose 12.92 mg/kg, route […]; details: po
[22] = Ratio of drug level in brain to plasma in CD1 mouse at 1 mg/kg, iv administered as single dose measured after 5 mins by LC/ESI-MS/MS analysis; type: ADME, organism-based; details: brain and plasma, read-out: BPR
[23] = Ratio of drug level in brain to plasma in CD1 mouse at 12.92 mg/kg, ig administered as single dose measured after 60 mins by LC/ESI-MS/MS analysis; type: ADME, organism-based; details: brain and plasma, po, read-out: BPR
[24] = Ratio of drug level in brain to plasma in CD1 mouse at 12.92 mg/kg, ig administered as single dose measured after 120 mins by LC/ESI-MS/MS analysis; type: ADME, organism-based; details: brain and plasma, po, read-out: BPR
[25] = Ratio of drug level in brain to plasma in CD1 mouse at 12.92 mg/kg, ip administered as single dose measured after 60 mins by LC/ESI-MS/MS analysis; type: ADME, organism-based; details: brain and plasma, read-out: BPR
[26] = test system: Rattus norvegicus; test: Anticonvulsant activity in pilocarpine-induced status epilepticus Sprague-Dawley rat model at 30 mg/kg, ip after […] during post stage 3 seizure; type: functional, organism-based
[27] = test system: Rattus norvegicus; test: Anticonvulsant activity in pilocarpine-induced status epilepticus Sprague-Dawley rat model at 100 mg/kg, ip after 2 hrs during post stage 3 seizure; type: functional, organism-based
How it was run: (§3)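 Rats given pilocarpine 50 mg/kg ip and observed to first convulsive seizure (Racine stage 3–5, time zero); test drug then given ip in 0.5% methylcellulose. Efficacy = halting further stage 3–5 convulsive seizures; scored protected/tested, time after first stage 3 seizure.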

[28] = test system: Rattus norvegicus; test: Anticonvulsant activity in pilocarpine-induced status epilepticus Sprague-Dawley rat model at 100 mg/kg, ip after 4 hrs during post stage 3 seizure; type: functional, organism-based; how it was run: as §3

Chain of Adenosine receptor A1 (Homo sapiens) (P30542 whole entry): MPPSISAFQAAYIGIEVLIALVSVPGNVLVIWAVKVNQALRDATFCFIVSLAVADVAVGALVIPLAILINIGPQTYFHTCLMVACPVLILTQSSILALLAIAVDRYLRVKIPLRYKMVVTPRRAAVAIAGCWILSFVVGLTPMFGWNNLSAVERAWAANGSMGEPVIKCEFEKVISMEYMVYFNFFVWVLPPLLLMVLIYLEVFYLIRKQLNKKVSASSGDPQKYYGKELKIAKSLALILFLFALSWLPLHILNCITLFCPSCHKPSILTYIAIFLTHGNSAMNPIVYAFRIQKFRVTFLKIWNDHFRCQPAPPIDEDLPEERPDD

Structure (SMILES): Cc1cccc(C)c1OCCOCCN[C@@H](C)CO
- Activity [1]: inactive
- Activity [2]: inactive
- Activity [3]: inactive
- Activity [4]: inactive
- Activity [5]: Active
- inhibition [6]: -6.9%
- Activity [7]: inactive

Structure (SMILES): Cc1cccc(C)c1OCCOCCN[C@H](C)CO.Cl
- Kp at 2 h [8]: 6.66
- Activity [9]: Non-toxic
- ED50 [10]: 12.9 mg/kg
- Activity [11]: Non-toxic
- inhibition in vivo at 13 mg/kg [12]: 81.1%
- Activity [13]: 17.5 g
- inhibition (INH) [14]: 75%
- Kp at 0.5 h [15]: 5.41
- AUMC [16]: 956 ng·h²/mL
- AUC [17]: 396 ng·h/mL
- AUMC [18]: 1280 ng·h²/mL
- MRT [19]: 0.835 h
- MRT [20]: 1.23 h
- Cmax [21]: 1640 ng/mL
- Kp at 5 min [22]: 5.27
- Kp at 1 h [23]: 5.95
- Kp at 2 h [24]: 3.18
- Kp at 1 h [25]: 1.91

Structure (SMILES): Cc1cccc(C)c1OCCOCCN[C@H](C)CO
- Activity [26]: inactive
- Activity [27]: inactive
- Activity [28]: inactive
